These results are taken from ChEMBL document CHEMBL1151771, “Lanostane-type triterpenes from the mushroom Astraeus pteridis with antituberculosis activity” (J Nat Prod, 2008).

A word on the MIC: it is the smallest concentration in the dilution series that meets the test's criterion for growth inhibition.

≈ marks a conversion by molar mass, not a printed value.

Data set [1] relates to Mycobacterium tuberculosis. In words: Antimicrobial activity against Mycobacterium tuberculosis H37Rv by Alamar blue assay. In kind it is functional. A digest of the protocol:
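M. tuberculosis H37Rv (ATCC27294) in microplate Alamar Blue assay, fluorescence read-out. MIC taken as lowest concentration giving 90% fluorescence reduction relative to controls. Rifampin run in each test as positive quality control.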
(In general: Resazurin is reduced to fluorescent resorufin, in cell work by metabolically active cells.)

Data set [2] relates to Vero. In words: Cytotoxicity against african green monkey Vero cells upto 100 uM. Type of data set: cell-based. Particulars: chlorocebus sabaeus. A digest of the protocol: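 Vero cells (ATCC CCL-81) tested with a nonradioactive cell proliferation (CellTiter 96) assay. IC50 taken as the reciprocal dilution giving 50% inhibition of Vero cells.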

In the case of `C[C@H]([C@@H]1CC[C@H](C)[C@@H](O)O1)[C@H]1CC[C@@]2(C)C3=C(CC[C@]12C)[C@@]1(C)CC[C@H](O)C(C)(C)[C@@H]1CC3` [ASTRAPTERIDIOL], in data set [1], the minimum inhibitory concentration (MIC) was greater than 64 µg/mL. Also, the Activity entry in data set [2] is “Non-toxic”.
Consider `C[C@H]([C@@H]1CC[C@H](C)[C@@H](O)O1)[C@H]1CC[C@@]2(C)C3=C(CC[C@]12C)[C@@]1(C)CC[C@@H](O)C(C)(C)[C@@H]1CC3`, for which 34 µg/mL (≈ 74.1 µM) was the least that counted as inhibitory in data set [1] (MIC). The Activity result in data set [2] was “Non-toxic”.
As for `C[C@H]([C@@H]1CC[C@H](C)C(=O)O1)[C@H]1CC[C@@]2(C)C3=C(CC[C@]12C)[C@@]1(C)CCC(=O)C(C)(C)[C@@H]1CC3` [ASTRAHYGRONE], inhibition of growth in data set [1] (MIC) required 64 µg/mL (≈ 141 µM). Moreover, the Activity result in data set [2] was “Non-toxic”.
The corresponding values for `C[C@H]([C@@H]1CC[C@H](C)C(=O)O1)[C@H]1CC[C@@]2(C)C3=C(CC[C@]12C)[C@@]1(C)CC[C@@H](O)C(C)(C)[C@@H]1CC3` are 58 µg/mL (≈ 127 µM) and “Non-toxic”.
For `C[C@H]([C@@H]1CC[C@H](C)[C@@H](O)O1)[C@H]1CC[C@@]2(C)C3=C(CC[C@]12C)[C@@]1(C)CCC(=O)C(C)(C)[C@@H]1CC3` [ASTRAPTERIDONE], in that order: greater than 64 µg/mL and “Non-toxic”.
